Converted amounts (≈) assume the structure as drawn.
Tests used:
Assay type in all cases: functional
Bacteroides fragilis [1] = assay: Antimicrobial activity against Bacteroides fragilis ATCC 25285T deficient in nimI gene assessed as inhibition of growth at 48 hrs by agar dilution method
Method in brief: (§1)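 Metronidazole MIC by agar dilution (CLSI M11-A7) on brucella agar with 5% sheep blood, hemin and vitamin K1. Plates were read after 48 h at 35°C under anaerobic conditions. Susceptible was MIC ≤ 4 μg/ml and resistant MIC ≥ 8 μg/ml (EUCAST). B. fragilis ATCC 25285T and B. thetaiotaomicron ATCC 29741 were run as controls. Duplicate assays.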

Prevotella nanceiensis [2] = assay: Antimicrobial activity against Prevotella nanceiensis LBN 410 deficient in nimI gene assessed as inhibition of growth after three consecutive subcultures on compound free medium by agar dilution method; conditions: Hoylesella nanceiensis
Method in brief: (§2)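 Stability of induced resistance: metronidazole-selected isolates were subcultured three consecutive times on drug-free brucella blood agar (5% sheep blood, hemin, vitamin K1) under anaerobic conditions, then MIC was redetermined by CLSI agar dilution. Resistance was called stable if the MIC held within ±1 dilution. Duplicate experiments.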

Prevotella bivia [3] = assay: Antimicrobial activity against slow growing colonies of Prevotella bivia LBN 478 deficient in nim gene assessed as inhibition of growth at 48 hrs by agar dilution method; conditions: LBN 478, 48 h
Method in brief: (§3)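 Metronidazole MIC by agar dilution per CLSI M11-A7 on brucella agar with 5% sheep blood, hemin and vitamin K1. Plates incubated anaerobically at 35°C and read at 48 h, with a second reading after a further 72 h. B. fragilis ATCC 25285T and B. thetaiotaomicron ATCC 29741 served as controls. Done in duplicate; EUCAST breakpoints applied (S ≤4, R ≥8 μg/ml).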

Prevotella bivia [4] = assay: Antimicrobial activity against Prevotella bivia LBN 336 deficient in nim gene assessed as inhibition of growth at 48 hrs by agar dilution method; conditions: LBN 336, 48 h; method in brief: as §1
Prevotella bivia [5] = assay: Antimicrobial activity against Prevotella bivia LBN 374 deficient in nim gene assessed as inhibition of growth at 48 hrs by agar dilution method; conditions: LBN 374, 48 h; method in brief: as §1
Prevotella nanceiensis [6] = assay: Antimicrobial activity against Prevotella nanceiensis LBN 298 deficient in nim gene assessed as inhibition of growth at 48 hrs by Etest method; conditions: Hoylesella nanceiensis, LBN 298, 48 h
Method in brief: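 Metronidazole Etest, per the manufacturer's instructions, on brucella blood agar with hemin and vitamin K1. Read after 48 h at 35°C under anaerobic conditions. Breakpoints were ≤ 4 μg/ml susceptible and ≥ 8 μg/ml resistant (EUCAST). Duplicate assays.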

Prevotella bivia [7] = assay: Antimicrobial activity against Prevotella bivia LBN 365 deficient in nim gene assessed as inhibition of growth at 48 hrs by agar dilution method; conditions: LBN 365, 48 h; method in brief: as §1
Prevotella bivia [8] = assay: Antimicrobial activity against Prevotella bivia LBN 467 deficient in nimI gene assessed as inhibition of growth after three consecutive subcultures on compound free medium by agar dilution method
Method in brief: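 Resistance induction: bacterial suspensions were plated on supplemented brucella blood agar with rising metronidazole concentrations. Colonies from the highest concentration were tested by agar dilution. MIC was then redetermined after three consecutive subcultures on drug-free agar. Resistance counted as stable if the MIC held within ±1 dilution. Anaerobic growth at 37°C. Duplicate experiments.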

Prevotella bivia [9] = assay: Antimicrobial activity against Prevotella bivia LBN 343 deficient in nim gene assessed as inhibition of growth at 48 hrs by agar dilution method; conditions: LBN 343, 48 h
Method in brief: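 Agar dilution MIC on brucella agar with 5% sheep blood, hemin and vitamin K1, following CLSI M11-A7. Plates read after 48 h at 35°C under anaerobic conditions, with B. fragilis ATCC 25285T and B. thetaiotaomicron ATCC 29741 as controls. Assays in duplicate. Isolates kept at −80°C in brucella broth with 15% glycerol. Interpretation used EUCAST breakpoints (S ≤4, R ≥8 μg/ml).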

Prevotella bivia [10] = assay: Antimicrobial activity against Prevotella bivia LBN 332 deficient in nimI gene assessed as inhibition of growth after three consecutive subcultures on compound free medium by agar dilution method; method in brief: as §2
Prevotella bivia [11] = assay: Antimicrobial activity against slow growing colonies of Prevotella bivia LBN 361 deficient in nim gene assessed as inhibition of growth at 48 hrs by agar dilution method; conditions: LBN 361, 48 h; method in brief: as §3
Prevotella nanceiensis [12] = assay: Antimicrobial activity against slow growing colonies of Prevotella nanceiensis LBP 66 deficient in nim gene assessed as inhibition of growth at 48 hrs by agar dilution method; conditions: Hoylesella nanceiensis, LBP 66, 48 h; method in brief: as §3
Prevotella bivia [13] = assay: Antimicrobial activity against Prevotella bivia LBP 52 deficient in nim gene assessed as inhibition of growth at 48 hrs by agar dilution method; conditions: LBP 52, 48 h; method in brief: as §1
Prevotella nanceiensis [14] = assay: Antimicrobial activity against Prevotella nanceiensis LBN 410 deficient in nim gene assessed as inhibition of growth at 48 hrs by agar dilution method; conditions: Hoylesella nanceiensis, LBN 410, 48 h; method in brief: as §1
Prevotella nanceiensis [15] = assay: Antimicrobial activity against slow growing colonies of Prevotella nanceiensis LBN 410 deficient in nim gene assessed as inhibition of growth at 48 hrs by agar dilution method; conditions: Hoylesella nanceiensis, LBN 410, 48 h; method in brief: as §3
Prevotella bivia [16] = assay: Antimicrobial activity against Prevotella bivia LBP 51 deficient in nim gene assessed as inhibition of growth at 48 hrs by agar dilution method; conditions: LBP 51, 48 h; method in brief: as §1
Prevotella bivia [17] = assay: Antimicrobial activity against slow growing colonies of Prevotella bivia LBP 51 deficient in nim gene assessed as inhibition of growth at 48 hrs by agar dilution method; conditions: LBP 51, 48 h; method in brief: as §3
Prevotella nanceiensis [18] = assay: Antimicrobial activity against Prevotella nanceiensis LBP 66 deficient in nim gene assessed as inhibition of growth at 48 hrs by agar dilution method; conditions: Hoylesella nanceiensis, LBP 66, 48 h; method in brief: as §1
Prevotella bivia [19] = assay: Antimicrobial activity against slow growing colonies of Prevotella bivia LBN 371 deficient in nim gene assessed as inhibition of growth at 48 hrs by agar dilution method; conditions: LBN 371, 48 h; method in brief: as §3
Prevotella bivia [20] = assay: Antimicrobial activity against slow growing colonies of Prevotella bivia LBN 332 deficient in nim gene assessed as inhibition of growth at 48 hrs by agar dilution method; conditions: LBN 332, 48 h
Method in brief: (§4)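 Slowly growing colonies inside the Etest inhibition zone, seen after prolonged incubation (an additional 72 h after the 48 h reading), were subcultured without antibiotic. They were then retested for metronidazole MIC by agar dilution on supplemented brucella blood agar under anaerobic conditions.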

Bacteroides fragilis [21] = assay: Antimicrobial activity against Bacteroides fragilis ATCC 25285T deficient in nimI gene assessed as inhibition of growth after several passages on plates containing increasing concentration of compound by agar dilution method
Method in brief: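 Induction of metronidazole resistance: bacterial suspensions inoculated onto brucella blood agar (5% sheep blood, hemin, vitamin K1) containing metronidazole at increasing concentrations, grown anaerobically at 37°C. Colonies growing at the highest concentration were retested for MIC by CLSI agar dilution on the same agar. Duplicate experiments.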

Prevotella bivia [22] = assay: Antimicrobial activity against slow growing colonies of Prevotella bivia LBN 333 deficient in nim gene assessed as inhibition of growth at 48 hrs by agar dilution method; conditions: LBN 333, 48 h; method in brief: as §4
Prevotella bivia [23] = assay: Antimicrobial activity against Prevotella bivia LBN 333 deficient in nim gene assessed as inhibition of growth at 48 hrs by agar dilution method; conditions: LBN 333, 48 h; method in brief: as §1
Prevotella baroniae = assay: Antimicrobial activity against Prevotella baroniae LBN 430 expressing nimI gene assessed as inhibition of growth after three consecutive subcultures on compound free medium by agar dilution method; conditions: Segatella baroniae; method in brief: as §2
Prevotella bivia [24] = assay: Antimicrobial activity against slow growing colonies of Prevotella bivia LBN 343 deficient in nim gene assessed as inhibition of growth at 48 hrs by agar dilution method; conditions: LBN 343, 48 h; method in brief: as §4

## Cc1ncc([N+](=O)[O-])n1CCO [METRONIDAZOLE]
Bacteroides fragilis [1]
  MIC: 0.5 µg/mL (≈ 2.92 µM)
Prevotella nanceiensis [2]
  MIC: 256 µg/mL (≈ 1500 µM)
Prevotella bivia [3]
  MIC: 8 µg/mL (≈ 46.7 µM)
Prevotella bivia [4]
  MIC: 2 µg/mL (≈ 11.7 µM)
Prevotella bivia [5]
  MIC: 2 µg/mL (≈ 11.7 µM)
Prevotella nanceiensis [6]
  MIC: 4 µg/mL (≈ 23.4 µM)
Prevotella bivia [7]
  MIC: 4 µg/mL (≈ 23.4 µM)
Prevotella bivia [8]
  MIC: > 256 µg/mL
Prevotella bivia [9]
  MIC: 1 µg/mL (≈ 5.84 µM)
Prevotella bivia [10]
  MIC: > 256 µg/mL
Prevotella bivia [11]
  MIC: 32 µg/mL (≈ 187 µM)
Prevotella nanceiensis [12]
  MIC: 8 µg/mL (≈ 46.7 µM)
Prevotella bivia [13]
  MIC: 4 µg/mL (≈ 23.4 µM)
Prevotella nanceiensis [14]
  MIC: 1 µg/mL (≈ 5.84 µM)
Prevotella nanceiensis [15]
  MIC: 32 µg/mL (≈ 187 µM)
Prevotella bivia [16]
  MIC: 2 µg/mL (≈ 11.7 µM)
Prevotella bivia [17]
  MIC: 32 µg/mL (≈ 187 µM)
Prevotella nanceiensis [18]
  MIC: 2 µg/mL (≈ 11.7 µM)
Prevotella bivia [19]
  MIC: 32 µg/mL (≈ 187 µM)
Prevotella bivia [20]
  MIC: 32 µg/mL (≈ 187 µM)
Bacteroides fragilis [21]
  MIC: 256 µg/mL (≈ 1500 µM)
Prevotella bivia [22]
  MIC: 32 µg/mL (≈ 187 µM)
Prevotella bivia [23]
  MIC: 2 µg/mL (≈ 11.7 µM)
Prevotella baroniae
  MIC: 128 µg/mL (≈ 748 µM)
Prevotella bivia [24]
  MIC: 16 µg/mL (≈ 93.5 µM)
